TRPC6 inh – inhibitors of mouse TRPC6 channel; hit rate 1.1% among 310,000; B-score at 10 µM; HEK293-TRPC6, membrane potential dye, ACh-evoked depolarization; stronger effect = lower value;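 active = B-score under library mean minus 3 SD, initial fluorescence not abnormally high, positive integrated signal ratio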;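 note: B-score derived from integrated fluorescence ratio over the kinetic read; more negative B-score means stronger inhibition of depolarization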
Target sequence (Q61143 whole entry, looked up): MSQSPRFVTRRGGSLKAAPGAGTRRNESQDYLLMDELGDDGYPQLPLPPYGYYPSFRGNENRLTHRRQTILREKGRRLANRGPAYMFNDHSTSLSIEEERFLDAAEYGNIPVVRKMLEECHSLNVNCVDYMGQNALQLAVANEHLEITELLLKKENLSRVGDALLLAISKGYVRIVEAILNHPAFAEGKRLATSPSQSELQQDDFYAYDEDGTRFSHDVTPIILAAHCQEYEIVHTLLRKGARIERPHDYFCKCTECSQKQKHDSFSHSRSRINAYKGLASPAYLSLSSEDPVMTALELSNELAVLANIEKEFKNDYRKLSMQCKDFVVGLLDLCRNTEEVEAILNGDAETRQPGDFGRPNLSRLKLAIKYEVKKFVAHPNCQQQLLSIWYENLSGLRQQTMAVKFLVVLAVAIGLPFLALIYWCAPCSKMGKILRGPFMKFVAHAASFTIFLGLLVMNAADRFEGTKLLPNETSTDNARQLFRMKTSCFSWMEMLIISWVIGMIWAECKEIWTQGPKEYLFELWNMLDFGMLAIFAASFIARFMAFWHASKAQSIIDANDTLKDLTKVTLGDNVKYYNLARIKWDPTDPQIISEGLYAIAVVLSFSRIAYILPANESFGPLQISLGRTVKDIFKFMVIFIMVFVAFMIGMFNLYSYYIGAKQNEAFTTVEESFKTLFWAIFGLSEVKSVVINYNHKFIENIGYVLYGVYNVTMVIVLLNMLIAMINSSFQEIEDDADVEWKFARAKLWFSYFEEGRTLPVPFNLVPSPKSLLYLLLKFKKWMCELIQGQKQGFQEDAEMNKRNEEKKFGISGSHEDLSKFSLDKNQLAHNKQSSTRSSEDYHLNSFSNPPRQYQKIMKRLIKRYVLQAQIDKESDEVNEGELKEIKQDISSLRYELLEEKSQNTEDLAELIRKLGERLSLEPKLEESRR
TRPC6 activator – mouse TRPC6 channel activation | B-score at 10 µM | hit rate 0.13% among 310,000 | HEK293-TRPC6 membrane potential dye fluorescence; stronger effect = higher value | AID 2550 | Q61143;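 active = B-score of the integrated fluorescence ratio above library mean plus 3 SD, and starting fluorescence ratio within library mean plus 5 SD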;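 note: higher score means more depolarization so channel activation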
TRPC4 act – opens the mouse TRPC4 cation channel; Q9QUQ5; hit rate 0.49% among 310,000; AID 2237; B-score at 10 µM; HEK293 TRPC4beta/mu-opioid, Fluo4 calcium fluorescence; stronger effect = higher value;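 active = B-score above 5 SD of library B-scores, and initial fluorescence ratio not above library mean plus 5 SD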;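 note: positive B-score marks a calcium rise read as TRPC4 activation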
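Material: HEK293 stable line with TRPC4beta plus mu-opioid receptor; technique: Fluo4 calcium-sensitive dye fluorescence, kinetic, 1 Hz baseline; timing: Fluo4 dye loading 45 min at room temperature, 110 s recording; controls: assay buffer as low control, maximal DAMGO as high control; read-out: integrated baseline-normalised fluorescence ratio, converted to per-well B score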
TRPC4 PAM – TRPC4 (mouse) allosteric potentiation; HEK293 TRPC4beta/mu-opioid, DAMGO EC20, Fluo-4 Ca2+ flux; stronger effect = higher value; hit rate 0.42% among 310,000; B-score at 10 µM; AID 2227;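 active = B-score of calcium response area above 5 SD of library B-scores, with initial fluorescence ratio within 5 SD of library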;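 note: B-score of integrated fluorescence ratio over time as area under calcium response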
TRPC4 inh – inhibitors of mouse TRPC4 channel | HEK293 TRPC4beta/mu-opioid, DAMGO-evoked Fluo4 calcium flux; stronger effect = lower value | B-score at 10 µM | hit rate 0.39% among 300,000 | AID 2247;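 active = B-score over 3 SD under the library average, no early fluorescence shift, positive overall ratio signal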
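Material: HEK293 cells with stable TRPC4beta plus mu-opioid receptor expression; probe or stimulus: DAMGO in two steps, submaximal then maximal; technique: Fluo4 calcium fluorescence by kinetic imaging, 5 s 1 Hz baseline; measure: integrated fluorescence ratio relative to baseline, converted to per-well B score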
TRPC4 spec 2 – mouse TRPC4 off-target activity of TRPC6 inhibitors, second screen. shares compounds with TRPC6 inh. HEK293 TRPC4/MOR, membrane potential dye fluorescence; channel activated by saturating DAMGO dose. inhibition, % at 10 µM. hit rate 42% among 920. AID 2776;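 active = compounds whose fluorescence signal differed from control wells by over 3 SD, either direction, in both duplicate plates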
TRPC4 spec – tests whether TRPC6 inhibitors also affect mouse TRPC4. shares compounds with TRPC6 inh. HEK293 TRPC4/mu-opioid, membrane potential fluorescence. activity change, negative = inhibition, % at 10 µM. hit rate 61% among 920. AID 2777;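 active = rise or fall in signal beyond 3 SD of buffer-only wells in both replicate plates, either sign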;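 note: integrated kinetic ratio of fluorescence range over baseline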
HEK293 MPD ctr 2-1 – second counter-screen for TRPC6 inhibitors: parental HEK293 cells | shares compounds with TRPC6 inh | parental HEK293 membrane potential dye fluorescence; maximal acetylcholine challenge after compound addition | signal change vs control, % at 10 µM | hit rate 31% among 920 | AID 2779;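 active = membrane potential signal moving either way by over 3 SD of the maximum-effect control, in both duplicate plates, meaning non-specific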
HEK293 MPD ctr-1 – parental HEK293 nonspecific activity of TRPC6 inhibitors; shares compounds with TRPC6 inh; parental HEK293 membrane potential dye fluorescence; membrane potential signal change, % at 10 µM; hit rate 60% among 920; AID 2780;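 active = membrane potential signal shifting up or down by more than 3 SD of buffer-only wells, on both duplicate plates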
HEK293 MPD ctr-2 – counter-screen for TRPC6 modulators: effect in parental HEK293 cells | shares compounds with TRPC6 inh | membrane potential dye fluorescence | membrane potential signal change, % at 10 µM | hit rate 51% among 2,400 | AID 488924;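 active = membrane potential signal moves up or down beyond 5 SD from buffer-only wells, on both duplicate plates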
HEK293 MPD ctr 2-2 – parental HEK293 nonspecific activity of TRPC6 modulators, second screen; shares compounds with TRPC6 inh; membrane potential dye fluorescence; after compound, maximal acetylcholine stimulation; inhibition, % at 10 µM; hit rate 14% among 2,400; AID 488926;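 active = membrane potential signal drops by more than 5 SD from the mean control signal, in both duplicate plates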;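 note: plate controls were acetylcholine ECmax control wells for no effect and buffer only wells for full effect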
TRPC4 ctr mod – mouse TRPC4 off-target activity of TRPC6 modulators; HEK293 TRPC4/mu-opioid, membrane potential fluorescence; shares compounds with TRPC6 inh; hit rate 69% among 2,400; percent change from control (negative = decrease, positive = increase), % at 10 µM;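 active = membrane potential signal moved up or down beyond 5 SD of buffer control wells, in both duplicate plates, actives on both sides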;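 note: plate controls were assay buffer wells for no effect and DAMGO maximal-effect wells for full effect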
TRPC4 ctr inh 2 – second selectivity test of TRPC6 modulators against mouse TRPC4; shares compounds with TRPC6 inh; HEK293 TRPC4/mu-opioid, membrane potential dye fluorescence; stimulated with maximal-effect DAMGO; inhibition, % at 10 µM; hit rate 55% among 2,400;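 active = drop in membrane potential signal beyond 5 SD of the control wells in both duplicate plates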;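 note: TRPC4 counter screen for TRPC6 hits run under conditions tuned for TRPC6 not TRPC4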
TRPC6 block conf – mouse TRPC6 inhibitor confirmation; shares compounds with TRPC6 inh; HEK293-TRPC6, membrane potential dye, ACh-evoked depolarization; inhibition, % at 10 µM; hit rate 43% among 3,300; AID 488960;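 active = fluorescence ratio falls more than 5 SD below the full-stimulation control mean, in both duplicate runs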;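 note: integrated fluorescence ratio of peak minus minimum over baseline after agonist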
TRPC6 act conf – confirmation of mouse TRPC6 activators. shares compounds with TRPC6 inh. HEK293-TRPC6 membrane potential dye fluorescence, FDSS. activation, % at 10 µM. hit rate 11% among 2,800;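 active = ratio signal rise beyond 5 SD above unstimulated control wells' mean, seen in both duplicate runs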;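 note: plate controls were buffer EC0 wells for no effect and acetylcholine ECmax response for full effect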
Active calls of the source: *; i = inactive; x = no result shown; + = active, no number. Sampled rows, rich in hits. Any-hit rate of the full collection: about 2.3%.

SMILES | TRPC6 inh | TRPC6 activator | TRPC4 act | TRPC4 PAM | TRPC4 inh | HEK293 MPD ctr-2 | HEK293 MPD ctr 2-2 | TRPC4 ctr mod | TRPC4 ctr inh 2 | TRPC6 block conf | TRPC6 act conf | others
Cn1c(=O)n(Cc2ccco2)c(=N)c2c3c(sc21)CCC3 | -7.11* | i | i | i | i | -183.5%* | i | -32.5%* | 45.5%* | 36.0%* | i
Nc1ccc(/C=C/C(=O)c2cccs2)cc1 | i | 80.5* | 92* | i | i | + | + | 291.0%* | 76.0%* | x | 543.0%*
COc1ccc(C(=O)NNC(=S)Nc2ccccc2)cc1 | i | i | i | i | i | x | x | x | x | x | x
CCOC(=O)c1c(NC(=O)CSc2nc3ccc(OC)cc3[nH]2)sc2c1CC(C)(C)NC2(C)C | i | i | i | i | i | x | x | x | x | x | x
N=c1c(C(=O)NCCN2CCOCC2)cc2c(=O)n3ccccc3nc2n1CCc1ccccc1 | -7.84* | i | i | i | i | x | x | x | x | 99.0%* | i | TRPC4 spec 2=64.0%*;TRPC4 spec=-19.7%*;HEK293 MPD ctr 2-1=-78.0%*;HEK293 MPD ctr-1=-245.5%*
COc1ccc(-n2ccnc(SCC(=O)NCc3ccccc3Cl)c2=O)cc1 | i | i | i | i | i | x | x | x | x | x | x
Nc1ccc(N(CCO)CCO)cc1 | i | i | i | i | i | x | x | x | x | x | x
Cc1cc(C)n(-c2nnc(C)n2/N=C/c2ccccc2OCc2ccccc2Cl)n1 | i | 13.1* | i | i | i | 473.5%* | i | 85.0%* | i | i | 116.5%*
C=CCc1cccc(OC)c1OCCOCCNCCO | i | i | i | i | i | x | x | x | x | x | x
CCCCCOc1ccc(NC(=O)CSc2cccc3cccnc23)cc1 | i | i | i | i | i | x | x | x | x | x | x
Cc1cc(N2CCN(c3ccc(C(F)(F)F)cc3[N+](=O)[O-])CC2)c2ccccc2n1 | -6.33* | i | i | i | i | i | i | -12.5%* | 67.0%* | i | i
CCOC(=O)c1c(C)n(C)c2ccc(O)c(CN3CCC(C)CC3)c12 | -9.36* | i | i | i | i | -140.5%* | i | -18.0%* | 73.0%* | 64.5%* | i
O=C(COc1ccc(/C=N/NC(=O)c2ccncc2)cc1)Nc1ccc([N+](=O)[O-])cc1 | i | i | i | i | i | x | x | x | x | x | x
Cc1ccc(NC(=O)COC(=O)C(NS(=O)(=O)c2ccc(Cl)cc2)C(C)O)cc1 (stereo unspecified) | i | i | i | i | i | x | x | x | x | x | x
Cn1cc(C(=O)N/N=C/C2=C(N3CCOCC3)C(=C\c3ccccc3)/CC2)ccc1=O | i | i | i | i | i | x | x | x | x | x | x
Cc1onc(-c2ccccc2)c1C(=O)N/N=C/c1ccc([N+](=O)[O-])s1 | -8.16* | i | i | i | i | x | x | x | x | i | i | TRPC4 spec 2=i;TRPC4 spec=i;HEK293 MPD ctr 2-1=i;HEK293 MPD ctr-1=i
Cc1cc(N2CCN(C)CC2)nc2ccc(NC(=O)CCC(=O)NCCCOC(C)C)cc12 | i | i | i | i | i | x | x | x | x | x | x
CN(C)CCNc1nc(-c2ccco2)c2c(c1C#N)CC(C)(C)OC2 | -9.7* | i | i | i | i | -396.0%* | 77.5%* | -65.0%* | 75.5%* | 77.0%* | i
CCCCc1nc2ccccc2c(NC(=O)CNC(C)(C)C)c1CCC | i | i | i | i | i | x | x | x | x | x | x
Cc1ccc(S[C@@H](CCN2CC[C@H](C(C)(C)C)CCC2=O)c2ccccc2)cc1 | i | i | i | i | i | x | x | x | x | x | x
CCOC(=O)C1CCCN(C(=O)c2cnn3c(C(F)F)cc(-c4ccc(C)cc4)nc23)C1 (stereo unspecified) | -6.15* | i | i | i | i | 155.5%* | i | 37.0%* | i | i | x
c1csc(Cc2nc3ccccc3[nH]2)c1 | -13.6* | i | i | i | i | i | i | i | i | i | i
COc1ccc(CCn2c(=N)c(C(=O)NCc3ccco3)cc3c(=O)n4ccccc4nc32)cc1 | -5.89* | i | i | i | i | -163.5%* | i | -36.0%* | i | i | i
CCCCC1(C)OC(=O)C(=Cc2ccc(N(CC)CC)cc2)C(=O)O1 (stereo unspecified) | i | 35.7* | i | i | i | + | i | 185.5%* | i | i | 368.0%*
CN(C)c1ccc(/C=C/C(=O)c2c(O)c3ccccc3oc2=O)cc1 | i | 131* | 102* | i | i | + | + | 491.5%* | 144.5%* | x | 943.5%*
COc1ccc(-c2cc(-c3ccccc3)nc(NN)n2)cc1OC | i | i | i | i | i | x | x | x | x | x | x
Cc1ccc(-c2nnn(CC(=O)N3CCN(c4ccccc4)CC3)n2)o1 | -5.34* | i | i | i | i | i | i | i | i | i | i
CCSc1nc(C)cc(Oc2ccc(=O)n(C)n2)n1 | -8.6* | i | i | i | i | x | x | x | x | i | i | TRPC4 spec 2=i;TRPC4 spec=i;HEK293 MPD ctr 2-1=i;HEK293 MPD ctr-1=i
CCCn1c(=N)n(CC(=O)c2ccc([N+](=O)[O-])cc2)c2ccccc21 | i | i | i | i | i | x | x | x | x | x | x

From PubChem BioAssay
